Screens (PubChem BioAssay)
FGF22 binding – binders of human FGF22 protein, primary screen, FGF22 synaptogenesis inhibitor project, biophysical, thermal shift, single point. Fibroblast growth factor 22 (Homo sapiens), Q9HCT0. recombinant FGF22 thermal shift, SYPRO orange fluorescence; percent of sucrose octasulfate shift, DMSO zero. activity (Tm shift, normalised), % at 9.99 µM. 1.5% of 340,000 active;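 active = mean Tm shift, scaled 0 neutral to 100 positive control, at about 1.3% or above, every replicate too, limit read from the data; inconclusive = no clear call, values can overlap the other calls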
Target sequence (Q9HCT0 whole entry, looked up): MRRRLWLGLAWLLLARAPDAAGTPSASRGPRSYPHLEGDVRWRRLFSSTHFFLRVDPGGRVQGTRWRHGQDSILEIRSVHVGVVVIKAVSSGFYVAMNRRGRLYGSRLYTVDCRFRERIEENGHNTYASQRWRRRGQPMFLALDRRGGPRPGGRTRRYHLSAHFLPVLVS
Xi reactivation – activators of inactive X chromosome reactivation, primary screen, imaging, XiGFP fibroblasts, GFP high-content imaging, set 2 | XiGFP mouse fibroblasts, % GFP-positive cells imaging, 3 d; cells co-treated with 5-aza-dC sensitizer; scaled so ellipticine positive control = 100% | activation, % at 7.58 µM | 0.055% of 360,000 active;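 active = mean normalized replicate activation at least 10% and every replicate at or above 10%; inconclusive = only one of the two criteria met; inactive = mean below 10% and not all replicates reach 10%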;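 also: 0% = median of on-plate neutral control wells and 100% = ellipticine 6 µM median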
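assay system = SV40-immortalized XiGFP fibroblast cells, line 68-5-11 | buffer or medium = DMEM plus 5-aza-dC sensitizer | doses = single-point pinned compound dosing | times = 3-day compound exposure, then 15 min fixation at room temperature | benchmarks = positive control ellipticine, 6 µM final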
E-selectin induc – E-selectin induction in HUVECs, primary screen, imaging, HUVEC, immunofluorescence imaging, single point; P16581; normalized: neutral wells 0, TNF-alpha wells 100; activation, % at 7.58 µM; 0.37% of 260,000 active;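 active = mean E-selectin-positive cell signal at least 10% of the positive control, reached in at least 60% of replicates, without over 20% cell loss; inconclusive = no rule given, readout overlaps actives, possibly toxicity-flagged; inactive = the rest, including those meeting only one limit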
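Read-out: % PE-positive cells | Test system: HUVEC | Doses: One compound dose added by pin transfer | Buffer or medium: EGM-2 over gelatin coat | Signal: Immunofluorescence imaging | Benchmarks: TNF-alpha, DMSO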
Statin myotox sup – suppressors of statin myotoxicity in C2C12 myotubes, primary screen, cell-based, single point, plate reader; rescue of ATP level, % at 7.49 µM; C2C12 myotubes + simvastatin, ATP luminescence, 48 h; scaled: DMSO 0, geranylgeraniol control 100; 0.78% of 330,000 active; AID 602340, 2012;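 active = mean ATP rescue above about 67%, or every replicate alone reaching that limit, limit read from the data, passing the limit was not always enough; inconclusive = no clear call, values can overlap the other calls; inactive = mean under the limit and some replicate under it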;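 also: myotubes were challenged with 10 µM simvastatin during compound exposure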
PglD inh – C. jejuni PglD acetyltransferase inhibitors, primary screen, biochemical, DTNB colorimetric, single point; purified PglD enzyme, DTNB colorimetric CoA detection; 0.098% of 360,000 active; inhibition, % at 12.5 µM; AID 602405, 2012; in the data active = inhibition above about 16%, passing the limit was not always enough; inconclusive = no clear call, values can overlap the other calls
DENV2 CPE rescue – inhibitors of DENV2 cytopathic effect, primary screen, cell-based, plate reader, single concentration; DENV2-infected cells, cytopathic effect rescue; CPE inhibition, % at 9.99 µM; 1.7% of 350,000 active; in the data active = CPE inhibition above about 20%, passing the limit was not always enough; inconclusive = no clear call, values can overlap the other calls; tested in BHK-21 cells;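 also: 0% = median of neutral control wells and 100% = median of positive control wells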
* hit, by the source's call; ? = inconclusive; . = no result shown. A selection: hits, their analogues and other compounds. The true share with any hit is near 3.3%.

SMILES	FGF22 binding	Xi reactivation	E-selectin induc	Statin myotox sup	PglD inh	DENV2 CPE rescue
COc1ccc(C(=O)C2CCCN(C(=O)Cc3c(C)noc3C)C2)cc1OC (stereo not given)	43*	0	0	.	.	10
N#Cc1cnn(Cc2ccccc2)c1N	.	.	.	112*	1	.
COc1cc(OC)cc(C(=O)NCC2CCN(C(=O)C(=O)c3cc4ccccc4o3)CC2)c1	0	0	1	.	.	10
O=C(Nc1ccccc1)N1CCCCN2[C@H](CO)[C@@H](c3ccc(-c4ccccc4F)cc3)[C@@H]2C1	-1	0	0	.	2	10
Cc1noc(C)c1S(=O)(=O)Nc1ccc2c(c1)C(=O)N([C@H](C)CO)C[C@H](C)[C@@H](CN(C)C(=O)Nc1ccc(F)cc1)OCCCC[C@H](C)O2	0	0	0	.	2	-3
CC(C)(C)n1nnnc1C(c1cccnc1)N1CCN(c2ccccc2F)CC1 (stereo not given)	.	.	.	120*	.	.
CSc1ccc(C(=O)C2CCCN(C(=O)c3cccnc3SC)C2)cc1 (stereo not given)	0	0	-1	9	-5	-3
Cc1nc(NCCc2ccccc2)c2nnn(Cc3ccccc3Cl)c2n1	0	0	.	-15	-6	-8
c1ccc(-c2noc(CC3CCCCC3)n2)nc1	0	0	0	.	.	-1
COc1ccc(S(=O)(=O)Nc2ccc3c(c2)C(=O)N([C@H](C)CO)C[C@@H](C)[C@H](CN(C)C(=O)Nc2ccc(C(F)(F)F)cc2)OCCCC[C@H](C)O3)cc1	1	0	0	.	0	10
COc1ccc(S(=O)(=O)N2CC[C@@H]3[C@@H](CO)Nc4ccc(C5=CCCCC5)cc4[C@@H]32)cc1	.	0	2	.	.	10
C[C@H](CO)N1C[C@H](C)[C@@H](CN(C)Cc2ccc(C(F)(F)F)cc2)Oc2ccc(NC(=O)Cc3ccccc3)cc2CC1=O	0	1	0	116*	-4	-11
COc1cccc2c1OCC(CN1CCN(CCC(C)C)C(CCO)C1)=C2 (stereo not given)	43*	0	.	.	.	6
CCCCn1nnc(NC(=O)c2ccc(-c3ccccc3[N+](=O)[O-])o2)n1	0	-1	0	0	-3	3
Cc1cccc(CC(=O)c2c[nH]c3ccccc23)c1	0	0	75*	.	-4	-4
CN1c2ccc(C#Cc3cccnc3)cc2[C@@H]2[C@@H](CCN2C(=O)c2cccc(F)c2)[C@H]1CO	0	0	0	9	4	59*
Cc1ccc(C)c2[nH]c(=O)c(CN(Cc3ccco3)C(=S)NCC3CCCO3)cc12 (stereo not given)	43*	0	.	.	.	.
O=C(O)c1ccc(C(=O)c2ccc3c(c2)C(=O)N(Cc2ccco2)C3=O)cc1	.	.	.	110*	8	.
O=c1c2ccccc2ncn1Cc1cccc2ccccc12	43*	0	0	.	.	1
COc1ccc(NC(=O)N(C)C[C@H]2Oc3cc(C#CCN(C)C)ccc3S(=O)(=O)N([C@H](C)CO)C[C@H]2C)cc1	0	0	0	11	0	-3
C[C@@H]1CN([C@@H](C)CO)S(=O)(=O)c2ccc(-c3cccc(F)c3)cc2O[C@H]1CN(C)CC1CC1	0	0	-2	-85	1	7
COc1ccc(CN2C[C@@H](O)COC[C@H]3O[C@H](CC(=O)NCc4ccncn4)CC[C@@H]32)cc1	0	0	0	2	12	1
COc1ccc(S(=O)(=O)Nc2ccc3c(c2)C(=O)N([C@H](C)CO)C[C@@H](C)[C@H](CN(C)Cc2ccc(Cl)c(Cl)c2)O3)cc1	0	0	40*	.	2	1
C[C@H](CO)N1C[C@H](C)[C@@H](CN(C)S(=O)(=O)c2cccs2)Oc2ccc(NC(=O)Nc3ccc(F)cc3)cc2C1=O	0	0	-6	11	0	-1
CCNC(=O)C[C@H]1CC[C@@H]2[C@H](COc3ccc(NC(=O)C4CCCCC4)cc3C(=O)N2C)O1	-1	0	0	-7	-1	-3
COc1ccc(Nc2ccc(S(=O)(=O)N3CCCCC3)cc2[N+](=O)[O-])cc1Cl	0	0	.	-7	0	41*
